Laboratory results from ChEMBL document CHEMBL1141265, “Flavonoids as opioid receptor ligands: identification and preliminary structure-activity relationships” (J Nat Prod, 2007).
Activity calls are given as the source filed them. No cut-off for these calls is given here.

Key:
[1] = biological target: Kappa-type opioid receptor (Homo sapiens) (UniProt P41145); assay: Antagonist activity at human kappa opioid receptor expressed in CHO cells by [35S]GTP-gamma-S assay; assay type: functional, cell-based
Outline: (§1)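 Ke from rightward shift of the agonist concentration–response curve (DAMGO μ, DPDPE δ, U69,593 κ) by one fixed concentration of test compound; membranes from stably transfected CHO cells, 0.1 nM [35S]GTPγS, 10 μM GDP, 50 mM HEPES pH 7.4, 1 h room temperature, duplicates, filtration then scintillation counting; EC50s by three-parameter logistic fit, Ke = [L]/[(A′/A) − 1].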

[2] = Selectivity for antagonist activity at human mu opioid receptor to kappa opioid receptor expressed in CHO cells by [35S]GTP-gamma-S assay; assay type: functional
[3] = biological target: Mu-type opioid receptor (Homo sapiens) (UniProt P35372); assay: Antagonist activity at human mu opioid receptor expressed in CHO cells by [35S]GTP-gamma-S assay; assay type: functional, cell-based
[4] = biological target: T1, Delta-type opioid receptor (Homo sapiens, UniProt P41143); assay: Antagonist activity at human delta opioid receptor expressed in CHO cells by [35S]GTPgammaS assay; assay type: functional, cell-based; outline: as §1
[5] = Selectivity for antagonist activity at human delta opioid receptor to kappa opioid receptor expressed in CHO cells by [35S]GTP-gamma-S assay; assay type: functional
[6] = Agonist activity at opioid receptor relative to U69,593; assay type: functional
[7] = biological target: T1, Delta-type opioid receptor; assay: Intrinsic activity at human delta opioid receptor expressed in CHO cells upto 10 uM by [35S]GTP-gamma-S assay; assay type: functional, cell-based
Outline: (§2)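 Screened at 10 μM for agonist or inverse-agonist activity on CHO membrane homogenates expressing human δ, κ or μ receptor; 0.1 nM [35S]GTPγS, 1 μM GDP, 50 mM HEPES pH 7.4, 1 h room temperature, duplicates; bound label separated by vacuum filtration over GF-B, scintillation counted, normalized to vehicle basal binding; subtype-selective agonist run as positive control.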

[8] = biological target: Kappa-type opioid receptor (Homo sapiens) (UniProt P41145); assay: Intrinsic activity at human kappa opioid receptor expressed in CHO cells upto 10 uM by [35S]GTP-gamma-S assay; assay type: functional, cell-based; outline: as §2
[9] = Binding affinity to opiate receptor
[10] = biological target: Mu-type opioid receptor (Homo sapiens) (UniProt P35372); assay: Intrinsic activity at human […] mu receptor expressed in CHO cells upto 10 uM by [35S]GTP-gamma-S assay; assay type: functional, cell-based; outline: as §2
[11] = biological target: T1, Delta-type opioid receptor; assay: Binding affinity to delta opioid receptor

T1 sequence (P41143 whole entry): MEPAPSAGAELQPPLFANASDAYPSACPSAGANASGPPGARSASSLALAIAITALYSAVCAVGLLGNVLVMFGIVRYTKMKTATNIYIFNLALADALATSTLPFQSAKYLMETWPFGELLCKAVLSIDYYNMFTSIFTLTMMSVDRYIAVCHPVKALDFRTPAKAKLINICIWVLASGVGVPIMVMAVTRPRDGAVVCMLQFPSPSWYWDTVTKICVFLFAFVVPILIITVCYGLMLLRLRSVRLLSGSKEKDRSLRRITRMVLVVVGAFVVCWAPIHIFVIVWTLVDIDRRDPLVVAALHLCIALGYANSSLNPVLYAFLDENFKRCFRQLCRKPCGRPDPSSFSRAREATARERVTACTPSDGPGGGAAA
Chain of Kappa-type opioid receptor (Homo sapiens) (P41145 whole entry): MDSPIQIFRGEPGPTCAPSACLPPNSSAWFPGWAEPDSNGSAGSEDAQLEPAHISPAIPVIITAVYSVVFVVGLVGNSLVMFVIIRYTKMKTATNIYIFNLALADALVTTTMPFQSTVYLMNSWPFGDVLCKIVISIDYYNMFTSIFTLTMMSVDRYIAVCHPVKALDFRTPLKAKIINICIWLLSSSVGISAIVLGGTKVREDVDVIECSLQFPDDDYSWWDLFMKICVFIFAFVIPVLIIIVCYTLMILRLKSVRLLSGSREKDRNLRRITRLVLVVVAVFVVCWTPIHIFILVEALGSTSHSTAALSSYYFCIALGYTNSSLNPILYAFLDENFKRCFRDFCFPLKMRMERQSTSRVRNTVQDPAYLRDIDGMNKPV
Chain of Mu-type opioid receptor (Homo sapiens) (P35372 whole entry): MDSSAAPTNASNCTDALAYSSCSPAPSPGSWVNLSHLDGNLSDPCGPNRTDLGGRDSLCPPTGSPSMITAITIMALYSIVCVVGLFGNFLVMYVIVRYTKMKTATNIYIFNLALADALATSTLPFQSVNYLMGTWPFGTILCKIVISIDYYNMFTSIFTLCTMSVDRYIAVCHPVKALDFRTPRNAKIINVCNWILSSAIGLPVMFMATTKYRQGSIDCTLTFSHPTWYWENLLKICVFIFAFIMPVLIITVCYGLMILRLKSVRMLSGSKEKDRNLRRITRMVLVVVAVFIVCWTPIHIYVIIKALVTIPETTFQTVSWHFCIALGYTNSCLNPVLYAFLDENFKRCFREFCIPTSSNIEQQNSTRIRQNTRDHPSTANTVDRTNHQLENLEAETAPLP

SMILES	Ke [1] [nM]	Antagonist selectivity ratio [2]	Ke [3] [nM]	Ke [4] [nM]	Ratio Ki [5]	Emax [6] [%]	Intrinsic activity [7]	Intrinsic activity [8]	IC50 [9] [µM]	Intrinsic activity [10]	Intrinsic activity [6]	Ratio pKi [2]	Ratio pKi [5]	Ki [11] [µM]
O=C1c2c(O)cc(O)cc2O[C@H](c2ccc(O)c(O)c2)[C@H]1O [(+)-TAXIFOLIN]	3280	0.93	3070	3820	1.2	–	–	–	–	–	–	–	–	–
CC(C)[C@@H](CN1CC[C@@](C)(c2cccc(O)c2)[C@@H](C)C1)NC(=O)[C@H]1Cc2ccc(O)cc2CN1 [JDTIC]	–	1250	–	–	3800	–	–	–	–	–	–	–	–	–
Oc1cc(O)c2c(c1)O[C@@H](c1ccc(O)c(O)c1)[C@H](O)C2 [(-)-CATECHIN]	3600	0.67	2400	1770	0.49	18	–	–	–	–	–	–	–	–
COc1ccc([C@@H]2CC(=O)c3c(O)cc(O)cc3O2)cc1O	> 10000	–	> 10000	> 10000	–	–	–	–	–	–	–	–	–	–
O=C1C[C@@H](c2ccc(O)cc2)Oc2cc(O)cc(O)c21 [NARINGENIN]	1700	1.4	2300	3680	2.2	–	–	–	–	–	–	–	–	–
O=c1cc(-c2ccc(O)cc2)oc2cc(O)ccc12	1610	0.3	480	2090	1.3	–	–	–	–	–	–	–	–	–
O=c1c(O[C@@H]2O[C@H](CO)[C@H](O)[C@H](O)[C@H]2O)c(-c2ccc(O)c(O)c2)oc2cc(O)cc(O)c12 [HYPEROSIDE]	340	1.1	390	9070	27	–	–	–	–	–	–	–	–	–
O=C(O[C@@H]1Cc2c(O)cc(O)cc2O[C@@H]1c1ccc(O)c(O)c1)c1cc(O)c(O)c(O)c1 [EPICATECHIN GALLATE]	1900	0.79	1500	1700	0.89	–	inactive	inactive	0.036	inactive	–	–	–	–
Oc1cc(O)c2c(c1)O[C@H](c1ccc(O)c(O)c1)[C@@H](O)C2 [CIANIDANOL]	320	–	> 10000	1180	–	–	–	–	–	–	inactive	>31	3.7	–
Oc1cc(O)c2c(c1)O[C@H](c1ccc(O)c(O)c1)[C@H](O)C2	–	–	–	–	–	–	–	–	–	–	inactive	–	–	–
O=C1CC(c2ccc(O)cc2)Oc2ccccc21 (stereo not drawn) [4'-HYDROXY-FLAVANONE]	550	1.1	590	3490	6.3	–	–	–	–	–	–	–	–	–
Oc1ccc2c3c1O[C@H]1c4[nH]c5c(c4C[C@@]4(O)[C@@H](C2)N(CC2CC2)CC[C@]314)C[C@@]1(O)[C@H]2Cc3ccc(O)c4c3[C@@]1(CCN2CC1CC1)[C@H]5O4 [NORBINALTORPHIMINE]	–	520	–	–	580	–	–	–	–	–	–	–	–	–
O=c1cc(-c2ccc(O)cc2)oc2cc(O)cc(O)c12 [APIGENIN]	410	1	410	970	2.4	–	inactive	inactive	–	inactive	–	–	–	–
Oc1cc(O)c2c(c1)O[C@@H](c1ccc(O)c(O)c1)[C@@H](O)C2 [(+)-EPICATECHIN]	5810	0.52	3020	2170	0.37	–	–	–	–	–	inactive	–	–	–
Oc1cc(O)c2c(c1)O[C@H](c1cc(O)c(O)c(O)c1)[C@H](O)C2 [EPIGALLOCATECHIN]	250	1.2	300	1990	8	–	inactive	inactive	–	inactive	–	–	–	–
O=C(O[C@@H]1Cc2c(O)cc(O)cc2O[C@H]1c1ccc(O)c(O)c1)c1cc(O)c(O)c(O)c1 [(-)-CATECHINGALLATE]	220	0.95	210	950	4.3	–	inactive	inactive	–	inactive	–	–	–	–
O=c1cc(-c2ccc(O)c(-c3c(O)cc(O)c4c(=O)cc(-c5ccc(O)cc5)oc34)c2)oc2cc(O)cc(O)c12 [AMENTOFLAVONE]	490	>20	> 10000	6000	12	–	inactive	inactive	–	inactive	–	–	–	0.036
